Data from the M2OR odorant receptor database.

Key:
Details in all cases: stereoisomer not certain
O4F15 A272T = test system: O4F15 A272T
Method in brief: (§1)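 Each receptor–molecule pair is labelled responsive or non-responsive (inactive) according to whether the original authors judged the measured signal statistically different from baseline. The data were taken from the main text and supplementary material of published papers and checked for typos and inconsistencies. Assay methods differed by source, with transient luciferase assays in mammalian cell lines being common.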

O4F15 S149F = test system: O4F15 S149F
Chain of O4F15 S149F (as listed by the source, stated change not applied): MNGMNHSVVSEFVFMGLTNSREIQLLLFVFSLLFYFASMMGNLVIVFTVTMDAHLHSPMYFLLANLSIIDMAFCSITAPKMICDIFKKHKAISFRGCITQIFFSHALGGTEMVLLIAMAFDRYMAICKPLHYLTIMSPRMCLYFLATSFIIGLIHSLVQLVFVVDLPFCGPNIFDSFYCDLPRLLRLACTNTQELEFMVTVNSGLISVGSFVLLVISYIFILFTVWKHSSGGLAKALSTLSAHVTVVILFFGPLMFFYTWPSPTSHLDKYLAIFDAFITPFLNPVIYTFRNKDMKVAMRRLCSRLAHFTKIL
Method in brief: as §1

O4F17 [1] = test system: O4F17
Method in brief: as §1
Target sequence in this assay (as listed by the source): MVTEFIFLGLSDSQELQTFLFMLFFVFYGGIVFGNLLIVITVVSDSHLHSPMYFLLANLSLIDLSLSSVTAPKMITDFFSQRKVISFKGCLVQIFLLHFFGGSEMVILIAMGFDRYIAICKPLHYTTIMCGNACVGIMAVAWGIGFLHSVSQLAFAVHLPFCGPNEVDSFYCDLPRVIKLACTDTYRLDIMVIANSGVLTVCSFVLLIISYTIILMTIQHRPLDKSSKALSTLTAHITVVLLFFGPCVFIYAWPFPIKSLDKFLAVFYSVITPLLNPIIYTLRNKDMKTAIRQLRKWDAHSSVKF

O4F17 [2] = test system: O4F17; remark: listed apart in the source
Method in brief: as §1
Target sequence in this assay (as listed by the source): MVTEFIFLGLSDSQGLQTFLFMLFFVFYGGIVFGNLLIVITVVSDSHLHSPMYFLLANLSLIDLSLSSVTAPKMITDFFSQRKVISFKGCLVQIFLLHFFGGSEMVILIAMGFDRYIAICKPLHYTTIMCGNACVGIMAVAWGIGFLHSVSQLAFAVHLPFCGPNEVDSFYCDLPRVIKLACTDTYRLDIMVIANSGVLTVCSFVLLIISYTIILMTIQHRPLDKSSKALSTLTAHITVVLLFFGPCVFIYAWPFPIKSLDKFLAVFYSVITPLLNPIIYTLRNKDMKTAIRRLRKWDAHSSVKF

O4F21 F44L = test system: O4F21 F44L
Chain of O4F21 F44L (as listed by the source, stated change not applied): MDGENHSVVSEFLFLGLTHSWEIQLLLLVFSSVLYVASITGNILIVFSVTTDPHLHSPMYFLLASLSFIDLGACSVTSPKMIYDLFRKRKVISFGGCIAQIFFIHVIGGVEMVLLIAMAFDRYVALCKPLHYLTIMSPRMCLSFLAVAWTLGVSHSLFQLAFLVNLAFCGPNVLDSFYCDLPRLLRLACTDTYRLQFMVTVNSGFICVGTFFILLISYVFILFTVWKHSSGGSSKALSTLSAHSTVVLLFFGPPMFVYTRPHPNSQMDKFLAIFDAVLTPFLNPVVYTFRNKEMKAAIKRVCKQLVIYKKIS
Method in brief: as §1

O51A7 E8D = test system: O51A7 E8D
Chain of O51A7 E8D (as listed by the source): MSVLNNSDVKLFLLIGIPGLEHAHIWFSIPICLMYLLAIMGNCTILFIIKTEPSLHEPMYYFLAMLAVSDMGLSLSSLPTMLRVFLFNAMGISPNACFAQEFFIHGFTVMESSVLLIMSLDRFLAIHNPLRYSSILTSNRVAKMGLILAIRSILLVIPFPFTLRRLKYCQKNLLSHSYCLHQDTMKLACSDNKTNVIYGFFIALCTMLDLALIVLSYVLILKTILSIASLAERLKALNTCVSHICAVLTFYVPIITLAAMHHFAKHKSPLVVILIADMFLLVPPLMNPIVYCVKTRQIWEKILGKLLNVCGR
Method in brief: as §1

O51B2 C120R C209S P283S = test system: O51B2 C120R C209S P283S
Method in brief: as §1

O51B4 M147T = test system: O51B4 M147T
Chain of O51B4 M147T (as listed by the source, stated change not applied): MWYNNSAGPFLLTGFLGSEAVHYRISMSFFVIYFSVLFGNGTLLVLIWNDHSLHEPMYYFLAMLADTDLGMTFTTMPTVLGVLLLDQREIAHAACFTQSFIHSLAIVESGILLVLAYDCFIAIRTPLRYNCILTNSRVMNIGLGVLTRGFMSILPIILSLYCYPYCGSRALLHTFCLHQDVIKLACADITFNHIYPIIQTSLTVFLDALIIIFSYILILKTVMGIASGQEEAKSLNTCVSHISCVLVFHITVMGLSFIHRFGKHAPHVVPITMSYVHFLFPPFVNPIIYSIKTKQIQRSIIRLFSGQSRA
Method in brief: as §1

O51B4 = test system: O51B4
Chain of O51B4 (as listed by the source): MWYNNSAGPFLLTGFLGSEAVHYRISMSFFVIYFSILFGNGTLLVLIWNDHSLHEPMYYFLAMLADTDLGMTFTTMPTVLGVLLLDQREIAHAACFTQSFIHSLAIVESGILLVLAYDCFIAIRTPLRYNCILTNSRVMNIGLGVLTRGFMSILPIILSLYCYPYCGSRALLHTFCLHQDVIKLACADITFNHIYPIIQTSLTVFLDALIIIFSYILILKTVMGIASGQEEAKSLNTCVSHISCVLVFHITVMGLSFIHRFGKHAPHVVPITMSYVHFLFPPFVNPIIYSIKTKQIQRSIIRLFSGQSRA
Method in brief: as §1

O51B5 G5S I102T P160L = test system: O51B5 G5S I102T P160L
Method in brief: as §1

Measured: odorant receptor agonist call;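 note: active if original authors judged signal statistically different from baseline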

Chain of O4F15 A272T (as listed by the source, stated change not applied): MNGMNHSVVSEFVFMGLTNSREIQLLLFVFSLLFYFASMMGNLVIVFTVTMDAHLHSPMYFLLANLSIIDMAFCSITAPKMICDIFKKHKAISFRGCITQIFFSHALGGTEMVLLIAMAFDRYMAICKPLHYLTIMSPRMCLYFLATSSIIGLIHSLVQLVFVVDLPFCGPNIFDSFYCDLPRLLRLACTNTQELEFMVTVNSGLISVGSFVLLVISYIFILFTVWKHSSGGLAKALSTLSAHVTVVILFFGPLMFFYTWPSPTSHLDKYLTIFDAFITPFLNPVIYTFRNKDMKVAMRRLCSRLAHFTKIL

C=CCOC(=O)Cc1ccccc1
inactive: all assays above
